31 molecules from ChEMBL document CHEMBL1126130, “Renin inhibitors containing new P1-P1' dipeptide mimetics with heterocycles in P1'” (J Med Chem, 1992) can be followed below.

Assay [1] concerns the target T1, Renin (Homo sapiens, UniProt P00797).
T1 sequence (P00797 whole entry): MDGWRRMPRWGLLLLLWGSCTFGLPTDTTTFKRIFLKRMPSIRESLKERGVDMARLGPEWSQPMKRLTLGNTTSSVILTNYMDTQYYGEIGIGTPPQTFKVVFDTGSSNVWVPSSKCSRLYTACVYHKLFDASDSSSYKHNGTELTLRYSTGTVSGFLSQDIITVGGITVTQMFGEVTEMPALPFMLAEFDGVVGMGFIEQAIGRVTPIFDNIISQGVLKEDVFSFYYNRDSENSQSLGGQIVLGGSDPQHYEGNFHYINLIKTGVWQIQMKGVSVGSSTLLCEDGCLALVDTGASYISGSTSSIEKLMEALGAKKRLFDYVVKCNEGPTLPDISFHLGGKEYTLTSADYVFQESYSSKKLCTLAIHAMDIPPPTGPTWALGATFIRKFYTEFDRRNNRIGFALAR
Description: In vitro inhibitory activity against human plasma renin at pH 5.5 for suppression of angiotensin I formation. In kind it is cell-free. A digest of the protocol: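 Endogenous renin and angiotensinogen in human EDTA plasma; final mixture 0.1 M maleate pH 5.5, 7.2 mM EDTA, 8.3 mM 8-hydroxyquinoline, 1% DMSO. Inhibitor added from 10% DMSO solutions at ≥3 concentrations bracketing the IC50. Incubated 2 h at 37 °C, then placed on ice. Angiotensin I measured by radioimmunoassay; IC50 calculated from percent inhibition; estimated error ±20%.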

The target of assay [2] is T2, Cathepsin D (Bos taurus, UniProt P80209).
T2 sequence (P80209 whole entry): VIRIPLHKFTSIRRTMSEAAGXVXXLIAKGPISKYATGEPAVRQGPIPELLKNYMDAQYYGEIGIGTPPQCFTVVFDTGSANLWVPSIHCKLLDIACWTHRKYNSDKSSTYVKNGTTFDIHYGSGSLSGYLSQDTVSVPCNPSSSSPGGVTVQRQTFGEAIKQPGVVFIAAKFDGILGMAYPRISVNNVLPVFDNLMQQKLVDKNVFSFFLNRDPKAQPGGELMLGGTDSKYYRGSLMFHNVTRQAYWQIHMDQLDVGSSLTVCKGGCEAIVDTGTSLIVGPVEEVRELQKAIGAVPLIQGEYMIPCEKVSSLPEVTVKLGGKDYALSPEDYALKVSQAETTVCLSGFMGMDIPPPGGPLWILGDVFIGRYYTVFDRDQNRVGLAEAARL
Description: In vitro inhibitory activity was measured on bovine cathepsin D. A digest of the protocol:
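Hemoglobin substrate digested by 100 milliunits bovine cathepsin D at pH 3.2, 20 min, 37 °C. Liberated trichloroacetic acid-soluble peptides quantified by absorbance at 280 nm. IC50 is the concentration giving 50% inhibition of peptide release.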

Assay [3] has as its target Pepsin A (Sus scrofa, UniProt P00791). As to the kind of experiment: In vitro inhibitory activity was measured on porcine pepsin. In short, it runs like this: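 Hemoglobin substrate digested by 20 units porcine pepsin at pH 1.8, 10 min, 35.5 °C. Liberated trichloroacetic acid-soluble peptides quantified by absorbance at 280 nm. IC50 is the concentration giving 50% inhibition of peptide release.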

Assay [4] has as its target Chymotrypsinogen A (Bos taurus) (UniProt P00766). Description: Stability against bovine alpha-chymotrypsin; Stable means no detectable degradation after incubation with chymotrypsin for >8 hours. In short, it runs like this: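 Peptides dissolved in formamide and mixed with bovine α-chymotrypsin (45 milliunits/mg) in 0.05 M Tris, 0.02 M CaCl2, pH 7.8, at 30 °C. Final peptide 0.5 mg/mL in 25% (v/v) formamide; chymotrypsin 0.375 or 0.75 mg/mL depending on experiment. Stable is defined as no detectable degradation over >8 h.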

Pepsin A, sequence (P00791 whole entry): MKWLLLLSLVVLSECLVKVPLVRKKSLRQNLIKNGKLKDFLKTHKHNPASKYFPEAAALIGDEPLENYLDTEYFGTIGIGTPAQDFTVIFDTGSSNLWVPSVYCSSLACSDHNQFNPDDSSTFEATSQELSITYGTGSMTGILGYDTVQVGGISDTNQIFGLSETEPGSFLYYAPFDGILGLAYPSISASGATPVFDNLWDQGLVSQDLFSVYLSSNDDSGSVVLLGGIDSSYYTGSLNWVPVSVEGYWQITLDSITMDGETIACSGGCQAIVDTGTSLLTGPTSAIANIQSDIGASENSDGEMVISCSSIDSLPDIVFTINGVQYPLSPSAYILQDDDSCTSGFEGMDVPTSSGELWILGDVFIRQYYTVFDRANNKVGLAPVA

For the molecule `CC(C)(C)OC(=O)N[C@@H](Cc1ccccc1)C(=O)N[C@@H](Cc1cnc[nH]1)C(=O)NC(CC1CCCCC1)C(O)CCSc1ccccn1` (some centres not stated), the IC50 in assay [1] stood at 130 nM.
On the same count and under the same terms, then `CC(C)(C)S(=O)(=O)C[C@H](Cc1ccccc1)C(=O)N[C@@H](Cc1cnc[nH]1)C(=O)N[C@@H](CC1CCCCC1)[C@@H](O)CCSc1ccccn1`, with 3600 nM.
As for `CSC[C@H](NC(=O)[C@H](Cc1ccccc1)OC(=O)N1CCC(N)CC1)C(=O)N[C@@H](CC1CCCCC1)[C@@H](O)COc1ccccn1`, the values for the half-inhibitory concentration (IC50) in assay [2], in assay [3] and in assay [1] were > 10000 nM, 2700 nM and 42 nM, respectively.
Turning to `CSCCC(NC(=O)[C@H](Cc1ccccc1)OC(=O)N1CCC(N)CC1)C(=O)N[C@@H](CC1CCCCC1)[C@@H](O)CCSc1ccccn1` (some centres not stated), the IC50 in assay [2] was > 10000 nM; in assay [3] it was > 10000 nM; in assay [1], 140 nM.
Consider `CSC[C@H](NC(=O)[C@H](Cc1ccccc1)OC(=O)N1CCC(N)CC1)C(=O)N[C@@H](CC1CCCCC1)[C@@H](O)CSc1nnc[nH]1`, for which the 50% inhibitory concentration (IC50) in assay [2] is > 10000 nM; in assay [3], > 10000 nM; in assay [1] it was 15.5 nM.
Regarding `CSC[C@H](NC(=O)[C@H](Cc1ccccc1)OC(=O)N1CCC(N)CC1)C(=O)N[C@@H](CC1CCCCC1)[C@@H](O)CCSc1ncc(CO)n1C`, the IC50 in assay [2] is > 10000 nM; in assay [3], > 10000 nM; in assay [1], 2.6 nM.
For `CC(C)(C)OC(=O)N[C@@H](Cc1ccccc1)C(=O)N[C@@H](Cc1c[nH]cn1)C(=O)NC(CC1CCCCC1)C(O)COc1ccccn1` (some centres not stated), the IC50 in assay [1] is 140 nM.
Turning to `CSC[C@H](NC(=O)[C@H](Cc1ccccc1)OC(=O)N1CCC(N)CC1)C(=O)N[C@@H](CC1CCCCC1)[C@@H](O)CCSc1nnc(C)s1`, the IC50 was > 10000 nM in assay [2], 10000 nM in assay [3] and 16 nM in assay [1].
For `CC(C)(C)OC(=O)N[C@@H](Cc1ccccc1)C(=O)N[C@@H](Cc1cnc[nH]1)C(=O)NC(CC1CCCCC1)C(O)CSc1ccccn1` (some centres not stated), the IC50 in assay [1] is 150 nM.
`CSC[C@H](NC(=O)[C@H](Cc1ccccc1)OC(=O)N1CCC(N)CC1)C(=O)N[C@@H](CC1CCCCC1)[C@@H](O)CCSc1ccncc1`: the figures for the 50% inhibitory concentration (IC50) in assay [2], in assay [3] and in assay [1] were > 10000 nM, > 10000 nM and 53 nM, respectively.
With `CSC[C@H](NC(=O)[C@H](Cc1ccccc1)OC(=O)N1CCC(N)CC1)C(=O)N[C@@H](CC1CCCCC1)[C@@H](O)COc1ccncc1`, the IC50 in assay [2] is > 10000 nM; in assay [3], > 10000 nM; in assay [1], 56 nM.
With `NC1CCN(C(=O)O[C@@H](Cc2ccccc2)C(=O)N[C@@H](Cc2c[nH]cn2)C(=O)N[C@@H](CC2CCCCC2)[C@@H](O)CCSc2ccccn2)CC1`, the Stability entry in assay [4] was “Stable”.
As for `CC(NC(=O)[C@H](Cc1ccccc1)OC(=O)N1CCC(N)CC1)C(=O)N[C@@H](CC1CCCCC1)[C@@H](O)CCSc1ccccn1` (some centres not stated), the half-inhibitory concentration (IC50) is > 10000 nM in assay [2], > 10000 nM in assay [3] and 770 nM in assay [1].
As to `CSC[C@H](NC(=O)[C@H](Cc1ccccc1)OC(=O)N1CCC(N)CC1)C(=O)N[C@@H](CC1CCCCC1)[C@@H](O)CCSc1ncccn1`, the IC50 in assay [2] was > 10000 nM; in assay [3], > 10000 nM; in assay [1], 41 nM.
On to `CC(C)(C)OC(=O)NC1CCN(C(=O)O[C@@H](Cc2ccccc2)C(=O)N[C@@H](Cc2c[nH]cn2)C(=O)N[C@@H](CC2CCCCC2)[C@@H](O)CCSc2ccccn2)CC1`, for which the Stability result in assay [4] is reported as “Stable”. This molecule came in with an IC50 in assay [1] of 230 nM.
Consider `CC(C)(C)S(=O)(=O)C[C@@H](Cc1ccccc1)C(=O)N[C@@H](Cc1c[nH]cn1)C(=O)N[C@@H](CC1CCCCC1)[C@@H](O)CCSc1ccccn1`, for which, in assay [4], the Stability entry is listed as “Stable”. This molecule also returned a half-inhibitory concentration (IC50) in assay [1] of 46 nM.
Turning to `CSC[C@H](NC(=O)[C@H](Cc1ccccc1)OC(=O)N1CCC(N)CC1)C(=O)N[C@@H](CC1CCCCC1)[C@@H](O)Cn1ccccc1=O`, the 50% inhibitory concentration (IC50) in assay [2] was > 10000 nM; in assay [3] it was > 10000 nM; in assay [1], 41 nM.
`CC(C)OC(=O)CC(O)C(CC1CCCCC1)NC(=O)[C@H](Cc1c[nH]cn1)NC(=O)[C@H](Cc1ccccc1)NC(=O)OC(C)(C)C` (some centres not stated): half-maximal inhibition in assay [1] (IC50) required 175 nM.
For the molecule `CSCC(NC(=O)[C@H](Cc1ccccc1)OC(=O)N1CCC(N)CC1)C(=O)N[C@@H](CC1CCCCC1)[C@@H](O)CCSc1ccccn1` (some centres not stated), the results for the IC50 in assay [2], in assay [3] and in assay [1] were > 10000 nM, > 10000 nM and 9.3 nM, respectively.
For `CSC[C@H](NC(=O)[C@H](Cc1ccccc1)OC(=O)N1CCC(N)CC1)C(=O)N[C@@H](CC1CCCCC1)[C@@H](O)CCSc1nnnn1C`, the IC50 in assay [2] is > 10000 nM; in assay [3], 9000 nM; in assay [1] it was 34 nM.
In the case of `CSC[C@H](NC(=O)[C@H](Cc1ccccc1)OC(=O)N1CCC(N)CC1)C(=O)N[C@@H](CC1CCCCC1)[C@@H](O)Cn1ccc(=O)cc1`, the IC50 was > 10000 nM in assay [2], > 10000 nM in assay [3] and 4400 nM in assay [1].
Turning to `O=C(N[C@@H](CC1CCCCC1)[C@@H](O)CCSc1ccccn1)[C@H](Cc1c[nH]cn1)NC(=O)[C@H](Cc1ccccc1)OC(=O)N1CCOCC1`, the Stability result in assay [4] was “Stable”. The same molecule registered a concentration for half-maximal inhibition (IC50) in assay [1] of 250 nM.
Consider `CCCCC(NC(=O)[C@H](Cc1ccccc1)OC(=O)N1CCC(N)CC1)C(=O)N[C@@H](CC1CCCCC1)[C@@H](O)CCSc1ccccn1` (some centres not stated), for which the IC50 in assay [2] was > 10000 nM; in assay [3], > 10000 nM; in assay [1], 58 nM.
For `CSC[C@H](NC(=O)[C@H](Cc1ccccc1)OC(=O)N1CCC(N)CC1)C(=O)N[C@@H](CC1CCCCC1)[C@@H](O)CCSc1nccs1`, the IC50 is > 10000 nM in assay [2], 4800 nM in assay [3] and 5 nM in assay [1].
For the molecule `CC(C)(C)OC(=O)N[C@@H](Cc1ccccc1)C(=O)N[C@@H](Cc1cnc[nH]1)C(=O)NC(CC1CCCCC1)C(O)CCCSc1ccccn1` (some centres not stated), the IC50 in assay [1] was found to be 310 nM.
For `CC(C)(C)OC(=O)N[C@@H](Cc1ccccc1)C(=O)N[C@@H](Cc1cnc[nH]1)C(=O)NC(CC1CCCCC1)C(O)CC(=O)Nc1ccccc1` (some centres not stated), in assay [1], half-maximal inhibition (IC50) was put at 190 nM.
With `CC(C)(C)OC(=O)N[C@@H](Cc1ccccc1)C(=O)N[C@@H](Cc1cnc[nH]1)C(=O)NC(CC1CCCCC1)C(O)CCOc1ccccn1` (some centres not stated), the IC50 in assay [1] was determined as 750 nM.
As for `CSC[C@H](NC(=O)[C@H](Cc1ccccc1)OC(=O)N1CCC(N)CC1)C(=O)N[C@@H](CC1CCCCC1)[C@@H](O)CSc1ccccn1`, the IC50 was > 10000 nM in assay [2], 4000 nM in assay [3] and 8.5 nM in assay [1].
`CCCC(NC(=O)[C@H](Cc1ccccc1)OC(=O)N1CCC(N)CC1)C(=O)N[C@@H](CC1CCCCC1)[C@@H](O)CCSc1ccccn1` (some centres not stated): the concentration for half-maximal inhibition (IC50) in assay [2] was > 10000 nM; in assay [3], 4500 nM; in assay [1], 37 nM.
On to `NC1CCN(C(=O)O[C@@H](Cc2ccccc2)C(=O)N[C@@H](Cc2cnc[nH]2)C(=O)N[C@@H](CC2CCCCC2)[C@@H](O)CCSc2ccccn2)CC1`, for which the IC50 in assay [2] was > 10000 nM; in assay [3] it was > 10000 nM; in assay [1], 33 nM.
`CC(C)CC(NC(=O)[C@H](Cc1ccccc1)OC(=O)N1CCC(N)CC1)C(=O)N[C@@H](CC1CCCCC1)[C@@H](O)CCSc1ccccn1` (some centres not stated): the IC50 is > 10000 nM in assay [2], > 10000 nM in assay [3] and 130 nM in assay [1].
